The target of data set [1] is PduO-type ATP-dependent cob(I)alamin adenosyltransferase (ATR) (Methylorubrum extorquens, UniProt C5AZG1, DEL180-190). As to the kind of experiment: isothermal titration calorimetry. It is filed as binding. The procedure, abridged:
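Recombinant His-tagged M. extorquens ATR, D180X mutant, expressed in E. coli BL21(DE3) and Ni-NTA purified. 40–45 μM protein in 50 mM HEPES pH 8, 0.3 M KCl, 10 mM MgCl2, 5% glycerol at 4 °C, titrated with 45 aliquots of 1–2 mM ATP or AdoCbl. KA, ΔH° and ΔS° were obtained from two-site (ATP) or single-site (AdoCbl) fits, in triplicate.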
Background: In ITC the heat of successive injections is recorded.

The subject of data set [2] is Nc1ncnc2c1ncn2[C@@H]1O[C@H](COP(=O)(O)OP(=O)(O)OP(=O)(O)O)[C@@H](O)[C@H]1O. Description: purified protein. It is filed as biochemical, Methylorubrum extorquens. The conditions noted are these: printed as D180X; 55 μM HOCbl (reduced to cob(I)alamin), ATP 0.5-300 μM.
Substrate in the data set “purified protein”: Nc1ncnc2c1ncn2[C@@H]1O[C@H](COP(=O)(O)OP(=O)(O)OP(=O)(O)O)[C@@H](O)[C@H]1O
Description: purified protein. In kind it is biochemical, Methylorubrum extorquens. The settings on record: apparent; 55 μM HOCbl (reduced to cob(I)alamin), ATP 0.5-300 μM.

A word on the Kd: it is the equilibrium constant for the complex coming apart. A higher Kd goes with weaker binding. For the molecule `Nc1ncnc2c1ncn2[C@@H]1O[C@H](COP(=O)(O)OP(=O)(O)OP(=O)(O)O)[C@@H](O)[C@H]1O` [ATP], binding in data set [1] was put at a Kd of 480 ± 20 nM. The term Km denotes the substrate concentration at which the rate is half of its maximum. What is called kcat/Km is the second-order rate constant that governs catalysis at low substrate concentration. In the case of “PduO-type ATP-dependent cob(I)alamin adenosyltransferase (ATR) (Methylorubrum extorquens AM1; DEL180-190)”, in data set [2], the Km turned out to be 9.5 ± 1.2 µM, the kcat result is reported as “(2.5 ± 0.1) × 10^−1 s^−1” and the catalytic efficiency (kcat/Km) came out at 27000 ± 1000 M⁻¹ s⁻¹.

B1: PduO-type ATP-dependent cob(I)alamin adenosyltransferase (ATR) (Methylorubrum extorquens AM1) (protein)
chain: MVKLNRIYTRTGDQGTTGLANGERRSKADLRVEAYGTVDETNACIGLARLTAEPALDAMLARIQNDLFDLGADLATPPSDKPLGYEPLRIVPAQVQRLETEIDALNANIPPLKSFVLPGGSAAAAALHLARTVCRRAERLVVALSGVESEAISGEALQYLNRLSDFLFVASRAANRDGADDVLWVPGQNR
Regarding B1, the Km in the data set “purified protein” was found to be 8.4 ± 1.4 µM.

Values taken from paper PMC3119721 (Biochemistry, 2011).
